Assay results as given in ChEMBL document CHEMBL3425433, “Discovery of bicyclic pyrazoles as class III histone deacetylase SIRT1 and SIRT2 inhibitors” (Bioorg Med Chem Lett, 2015).
Calls of active or inactive are those of the source. No cut-off for these calls is given here.

Legend:
[1] = molecular target: Histone deacetylase 1 (Homo sapiens, UniProt Q13547); experiment: Inhibition of HDAC1 (unknown origin)
[2] = molecular target: Histone deacetylase 2 (Homo sapiens, UniProt Q92769); experiment: Inhibition of HDAC2 (unknown origin)
[3] = molecular target: T1, Histone deacetylase 8 (Homo sapiens) (UniProt Q9BY41); experiment: Inhibition of HDAC8 (unknown origin)
T1 sequence (whole entry): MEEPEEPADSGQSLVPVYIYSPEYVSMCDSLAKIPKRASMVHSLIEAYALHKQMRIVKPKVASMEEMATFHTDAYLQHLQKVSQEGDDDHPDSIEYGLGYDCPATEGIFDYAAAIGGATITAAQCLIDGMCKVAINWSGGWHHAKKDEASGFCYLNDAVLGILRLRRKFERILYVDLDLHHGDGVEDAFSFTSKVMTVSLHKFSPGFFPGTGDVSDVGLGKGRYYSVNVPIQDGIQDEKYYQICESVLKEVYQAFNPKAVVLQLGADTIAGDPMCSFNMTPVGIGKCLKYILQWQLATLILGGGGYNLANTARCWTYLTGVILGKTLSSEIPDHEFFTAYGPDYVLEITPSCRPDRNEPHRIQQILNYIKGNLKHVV

[4] = molecular target: Histone deacetylase 4 (Homo sapiens) (UniProt P56524); experiment: Inhibition of HDAC4 (unknown origin)
[5] = molecular target: Histone deacetylase 5 (Homo sapiens) (UniProt Q9UQL6); experiment: Inhibition of HDAC5 (unknown origin)
[6] = molecular target: T2, NAD-dependent protein deacetylase sirtuin-1 (Homo sapiens) (UniProt Q96EB6); experiment: Inhibition of His-tagged human recombinant SIRT1 expressed in Escherichia coli at 20 uM using Cbz-Lys(Ac)-AMC as substrate by fluorescence assay
T2 sequence (whole entry): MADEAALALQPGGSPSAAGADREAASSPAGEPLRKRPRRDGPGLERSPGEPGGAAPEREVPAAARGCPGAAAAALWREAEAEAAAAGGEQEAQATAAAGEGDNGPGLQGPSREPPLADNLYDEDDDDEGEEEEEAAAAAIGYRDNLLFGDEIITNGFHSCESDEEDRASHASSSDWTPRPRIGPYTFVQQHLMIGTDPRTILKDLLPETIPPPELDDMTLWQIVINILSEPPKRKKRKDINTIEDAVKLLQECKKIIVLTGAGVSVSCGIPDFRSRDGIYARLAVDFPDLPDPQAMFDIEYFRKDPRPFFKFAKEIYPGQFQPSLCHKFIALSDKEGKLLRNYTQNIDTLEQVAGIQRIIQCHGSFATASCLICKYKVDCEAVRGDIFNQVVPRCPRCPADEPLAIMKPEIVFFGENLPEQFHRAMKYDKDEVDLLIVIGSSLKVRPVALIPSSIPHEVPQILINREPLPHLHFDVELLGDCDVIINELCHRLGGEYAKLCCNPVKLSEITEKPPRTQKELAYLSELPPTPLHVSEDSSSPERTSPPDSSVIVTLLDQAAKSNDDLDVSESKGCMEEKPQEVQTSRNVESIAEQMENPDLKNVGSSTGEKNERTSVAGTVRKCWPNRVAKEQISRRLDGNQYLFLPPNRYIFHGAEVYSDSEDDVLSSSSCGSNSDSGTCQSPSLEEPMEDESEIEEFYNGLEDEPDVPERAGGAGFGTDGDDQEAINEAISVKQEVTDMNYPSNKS
Summary of the method: (§1)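 Fluorescence deacetylase assay with in-house Cbz-Lys(Ac)-AMC substrate. Values are means of three experiments on racemic material. Single-point lines were tested at 20 µM, and less than 20% inhibition was scored as no inhibition.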

[7] = molecular target: T3, NAD-dependent protein deacetylase sirtuin-2 (Homo sapiens) (UniProt Q8IXJ6); experiment: Inhibition of His-tagged human recombinant SIRT2 expressed in Escherichia coli at 20 uM using Cbz-Lys(Ac)-AMC as substrate by fluorescence assay; summary of the method: as §1
T3 sequence (whole entry): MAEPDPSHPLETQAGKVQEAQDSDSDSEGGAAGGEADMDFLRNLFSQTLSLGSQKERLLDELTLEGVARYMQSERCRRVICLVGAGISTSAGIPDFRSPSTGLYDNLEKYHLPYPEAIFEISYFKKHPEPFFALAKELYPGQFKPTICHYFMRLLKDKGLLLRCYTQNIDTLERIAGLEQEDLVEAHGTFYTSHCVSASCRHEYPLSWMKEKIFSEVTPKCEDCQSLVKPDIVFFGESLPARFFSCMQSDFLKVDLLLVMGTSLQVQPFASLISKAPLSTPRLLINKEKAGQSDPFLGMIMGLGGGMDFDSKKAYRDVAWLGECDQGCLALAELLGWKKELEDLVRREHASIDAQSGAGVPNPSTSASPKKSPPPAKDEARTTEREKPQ

Sequence of Histone deacetylase 4 (Homo sapiens) (P56524 whole entry): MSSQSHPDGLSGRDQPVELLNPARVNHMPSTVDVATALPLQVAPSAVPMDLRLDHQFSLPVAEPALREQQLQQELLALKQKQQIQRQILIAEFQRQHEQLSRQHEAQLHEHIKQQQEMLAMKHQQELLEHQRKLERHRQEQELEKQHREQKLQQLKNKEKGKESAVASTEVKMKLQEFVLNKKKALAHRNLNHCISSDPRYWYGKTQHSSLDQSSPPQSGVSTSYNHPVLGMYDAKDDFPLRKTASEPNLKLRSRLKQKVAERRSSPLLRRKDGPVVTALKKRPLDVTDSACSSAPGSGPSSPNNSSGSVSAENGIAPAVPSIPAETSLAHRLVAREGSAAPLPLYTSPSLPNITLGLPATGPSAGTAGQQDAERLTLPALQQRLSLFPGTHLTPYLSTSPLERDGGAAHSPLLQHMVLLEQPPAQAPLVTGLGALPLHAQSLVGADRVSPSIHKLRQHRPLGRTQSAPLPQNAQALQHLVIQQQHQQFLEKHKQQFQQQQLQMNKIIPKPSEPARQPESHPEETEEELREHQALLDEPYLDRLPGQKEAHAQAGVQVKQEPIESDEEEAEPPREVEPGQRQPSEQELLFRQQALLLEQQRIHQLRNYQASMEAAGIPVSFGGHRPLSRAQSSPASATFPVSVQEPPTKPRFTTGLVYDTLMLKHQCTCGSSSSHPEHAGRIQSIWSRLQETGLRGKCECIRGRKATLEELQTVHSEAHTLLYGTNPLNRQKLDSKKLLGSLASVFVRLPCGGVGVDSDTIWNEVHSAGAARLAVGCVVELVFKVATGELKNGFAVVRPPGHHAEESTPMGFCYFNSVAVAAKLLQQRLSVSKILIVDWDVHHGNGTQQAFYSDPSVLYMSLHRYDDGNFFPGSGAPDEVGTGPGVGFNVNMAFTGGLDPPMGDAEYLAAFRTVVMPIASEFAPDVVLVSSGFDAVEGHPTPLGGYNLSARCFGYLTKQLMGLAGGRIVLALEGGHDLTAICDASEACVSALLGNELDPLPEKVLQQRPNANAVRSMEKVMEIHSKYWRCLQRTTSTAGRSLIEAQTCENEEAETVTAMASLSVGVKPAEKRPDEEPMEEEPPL
Sequence of Histone deacetylase 5 (Homo sapiens) (Q9UQL6 whole entry): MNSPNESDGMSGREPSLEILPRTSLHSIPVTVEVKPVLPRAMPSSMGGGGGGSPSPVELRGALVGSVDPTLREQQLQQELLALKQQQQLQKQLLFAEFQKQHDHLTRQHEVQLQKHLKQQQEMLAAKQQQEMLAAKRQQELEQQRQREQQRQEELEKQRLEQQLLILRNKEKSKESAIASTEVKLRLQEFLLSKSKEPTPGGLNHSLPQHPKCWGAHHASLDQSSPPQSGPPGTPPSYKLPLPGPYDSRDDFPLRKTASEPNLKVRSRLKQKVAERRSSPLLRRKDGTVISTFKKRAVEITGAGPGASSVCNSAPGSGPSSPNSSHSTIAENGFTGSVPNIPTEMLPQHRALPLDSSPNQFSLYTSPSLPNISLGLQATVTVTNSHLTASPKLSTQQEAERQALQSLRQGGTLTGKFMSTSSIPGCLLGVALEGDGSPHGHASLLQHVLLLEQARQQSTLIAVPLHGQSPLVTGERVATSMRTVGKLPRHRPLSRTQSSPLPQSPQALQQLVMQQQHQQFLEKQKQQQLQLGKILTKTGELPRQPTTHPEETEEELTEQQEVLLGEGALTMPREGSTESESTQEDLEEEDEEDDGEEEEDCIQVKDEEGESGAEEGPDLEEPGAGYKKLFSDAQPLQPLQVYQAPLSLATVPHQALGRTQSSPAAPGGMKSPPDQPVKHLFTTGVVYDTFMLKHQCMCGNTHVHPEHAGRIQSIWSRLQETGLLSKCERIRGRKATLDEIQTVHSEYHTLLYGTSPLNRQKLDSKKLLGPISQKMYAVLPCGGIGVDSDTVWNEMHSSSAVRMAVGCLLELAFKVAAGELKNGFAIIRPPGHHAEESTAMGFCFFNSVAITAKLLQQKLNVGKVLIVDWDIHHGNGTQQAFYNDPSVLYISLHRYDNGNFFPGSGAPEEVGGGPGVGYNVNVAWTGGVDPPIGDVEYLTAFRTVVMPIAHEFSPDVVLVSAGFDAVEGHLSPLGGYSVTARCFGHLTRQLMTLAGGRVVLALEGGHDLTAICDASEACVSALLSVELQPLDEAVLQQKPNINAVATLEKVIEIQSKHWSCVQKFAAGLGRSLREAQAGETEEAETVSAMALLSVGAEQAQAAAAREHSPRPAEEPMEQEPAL
Sequence of Histone deacetylase 2 (Q92769 whole entry): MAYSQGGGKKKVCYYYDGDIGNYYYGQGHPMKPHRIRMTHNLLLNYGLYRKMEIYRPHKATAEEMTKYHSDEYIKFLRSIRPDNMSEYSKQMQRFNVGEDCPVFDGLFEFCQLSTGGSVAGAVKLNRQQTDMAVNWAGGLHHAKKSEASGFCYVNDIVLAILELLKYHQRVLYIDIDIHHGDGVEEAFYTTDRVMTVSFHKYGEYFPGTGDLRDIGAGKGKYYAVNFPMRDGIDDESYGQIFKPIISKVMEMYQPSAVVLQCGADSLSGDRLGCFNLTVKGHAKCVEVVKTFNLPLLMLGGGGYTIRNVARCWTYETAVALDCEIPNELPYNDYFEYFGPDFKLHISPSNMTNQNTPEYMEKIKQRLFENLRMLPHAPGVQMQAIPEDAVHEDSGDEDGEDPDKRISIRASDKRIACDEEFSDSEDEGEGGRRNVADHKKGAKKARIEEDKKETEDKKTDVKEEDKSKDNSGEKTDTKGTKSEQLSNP
Sequence of Histone deacetylase 1 (Q13547 whole entry): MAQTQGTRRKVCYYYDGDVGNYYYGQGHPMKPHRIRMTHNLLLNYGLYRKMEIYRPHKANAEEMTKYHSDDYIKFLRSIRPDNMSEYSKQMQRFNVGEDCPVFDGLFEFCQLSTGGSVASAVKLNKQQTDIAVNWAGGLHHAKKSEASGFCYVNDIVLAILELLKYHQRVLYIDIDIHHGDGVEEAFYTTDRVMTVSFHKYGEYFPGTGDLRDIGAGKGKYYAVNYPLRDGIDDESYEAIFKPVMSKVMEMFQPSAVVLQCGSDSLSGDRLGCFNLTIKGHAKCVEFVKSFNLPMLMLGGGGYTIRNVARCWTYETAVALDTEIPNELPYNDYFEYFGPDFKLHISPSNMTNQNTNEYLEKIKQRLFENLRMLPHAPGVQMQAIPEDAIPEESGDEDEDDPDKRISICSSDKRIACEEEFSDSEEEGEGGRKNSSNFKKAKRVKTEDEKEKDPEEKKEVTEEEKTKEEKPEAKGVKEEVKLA

Row | Compound | inhibition [1] | inhibition [2] | inhibition [3] | inhibition [4] | inhibition [5] | inhibition [6] | inhibition [7] | IC50 [1] | IC50 [2]
1 | NC(=O)C1CCCc2c(-c3nc4ccccc4s3)n[nH]c21 (racemic) | inactive | inactive | inactive | inactive | inactive | – | – | – | –
2 | Cn1cc(-c2n[nH]c3c2CCCC3C(N)=O)c2ccccc21 (racemic) | inactive | inactive | inactive | inactive | inactive | < 20% | < 20% | – | –
3 | CC1(C)Cc2c(-c3ccc(Br)cc3)n[nH]c2C(C(N)=O)C1 (racemic) | inactive | inactive | inactive | inactive | inactive | 56% | 42% | – | –
4 | NC(=O)C1CC(c2ccccc2)Cc2c(-c3ccc(Cl)cc3)n[nH]c21 (mixture of isomers) | inactive | inactive | inactive | inactive | inactive | 59% | 62% | – | –
5 | NC(=O)C1CCCc2c(-c3cc(Br)cs3)n[nH]c21 (racemic) | inactive | inactive | inactive | inactive | inactive | – | < 20% | – | –
6 | Cn1c(-c2n[nH]c3c2CCCC3C(N)=O)cc2cc(Cl)ccc21 (racemic) | inactive | inactive | inactive | inactive | inactive | 31% | 51% | – | –
7 | NC(=O)C1CCCc2c(-c3cccs3)n[nH]c21 (racemic) | inactive | inactive | inactive | inactive | inactive | 47% | < 20% | – | –
8 | CC1(C)Cc2c(-c3cc4ccccc4s3)n[nH]c2C(C(N)=O)C1 (racemic) | inactive | inactive | inactive | inactive | inactive | 53% | 67% | – | –
9 | NC(=O)C1CCCc2c(-c3cc4ccccc4[nH]3)n[nH]c21 (racemic) | inactive | inactive | inactive | inactive | inactive | 46% | 43% | – | –
10 | Cn1c(-c2n[nH]c3c2CCCC3C(N)=O)cc2ccccc21 (racemic) | inactive | inactive | inactive | inactive | inactive | – | – | – | –
11 | NC(=O)C1CCCc2c(-c3cc4cc(Br)ccc4s3)n[nH]c21 (racemic) | inactive | inactive | inactive | inactive | inactive | 38% | 33% | – | –
12 | NC(=O)C1CCCc2c(-c3ccccc3Cl)n[nH]c21 (racemic) | inactive | inactive | inactive | inactive | inactive | < 20% | 11% | – | –
13 | NC(=O)C1CCCc2c(-c3cc4ccccc4s3)n[nH]c21 (racemic) | inactive | inactive | inactive | inactive | inactive | – | – | – | –
14 | NC(=O)C1CCCc2c(-c3cc4ccccc4o3)n[nH]c21 (racemic) | inactive | inactive | inactive | inactive | inactive | – | – | – | –

The remaining lines, values ahead:

Row | inhibition [1] | inhibition [2] | inhibition [3] | inhibition [4] | inhibition [5] | inhibition [6] | inhibition [7] | IC50 [1] | IC50 [2] | Compound
15 | – | – | – | – | – | – | – | > 10 µM | > 10 µM | NC(=O)C1CCCc2c(-c3ccc(Cl)c(Cl)c3)n[nH]c21 (racemic)
16 | inactive | inactive | inactive | inactive | inactive | 42% | < 20% | – | – | NC(=O)C1CCCc2c(-c3ccc(F)cc3)n[nH]c21 (racemic)
17 | inactive | inactive | inactive | inactive | inactive | – | 36% | – | – | Cc1ccc(-c2n[nH]c3c2CCCC3C(N)=O)cc1 (racemic)
18 | inactive | inactive | inactive | inactive | inactive | < 20% | < 20% | – | – | CNC(=O)C1CCCc2c(-c3ccc(Cl)cc3)n[nH]c21 (racemic)
19 | inactive | inactive | inactive | inactive | inactive | – | 47% | – | – | NC(=O)C1CCCc2c(-c3ccc(Br)cc3)n[nH]c21 (racemic)
20 | inactive | inactive | inactive | inactive | inactive | 27% | < 20% | – | – | NC(=O)C1CCCc2c(-c3cccc(Cl)c3)n[nH]c21 (racemic)
21 | inactive | inactive | inactive | inactive | inactive | – | – | – | – | NC(=O)C1CCCCc2c(-c3ccc(Cl)cc3)n[nH]c21 (racemic)
22 | inactive | inactive | inactive | inactive | inactive | – | 44% | – | – | NC(=O)C1CCCc2c(-c3ccc(Cl)c(F)c3)n[nH]c21 (racemic)
23 | inactive | inactive | inactive | inactive | inactive | < 20% | < 20% | – | – | NC(=O)C1CCCc2c(-c3ccc(C(F)(F)F)cc3)n[nH]c21 (racemic)
24 | inactive | inactive | inactive | inactive | inactive | < 20% | < 20% | – | – | COc1ccc(-c2n[nH]c3c2CCCC3C(N)=O)cc1 (racemic)
25 | inactive | inactive | inactive | inactive | inactive | – | – | – | – | CC1(C)Cc2c(-c3ccc(Cl)cc3)n[nH]c2C(C(N)=O)C1 (racemic)
26 | inactive | inactive | inactive | inactive | inactive | – | 43% | – | – | NC(=O)C1CCCc2c(-c3ccc(Cl)cc3)n[nH]c21 (racemic)
